Assays:
Type in all cases: functional
NCI-H460 = assay: Cytotoxicity against human NCI-H460 cells assessed as cell growth at 10^-5 M after 48 hrs by SRB assay; settings: NCI-H460, 48 h, read-out: Activity
PC-3 = assay: Cytotoxicity against human PC3 cells assessed as cell growth at 10^-5 M after 48 hrs by SRB assay; settings: PC-3, 48 h, read-out: Activity
M14 = assay: Cytotoxicity against human M14 cells assessed as cell growth at 10^-6 M after 48 hrs by SRB assay; settings: M14, 48 h, read-out: Activity
MCF7 [1] = assay: Cytotoxicity against human MCF7 cells assessed as cell growth at 10^-4 M after 48 hrs by SRB assay; settings: MCF7, 48 h, read-out: Activity
MOLT-4 = assay: Cytotoxicity against human MOLT4 cells assessed as cell growth at 10^-8 M after 48 hrs by SRB assay; settings: MOLT-4, 48 h, read-out: Activity
SR = assay: Growth inhibition of human SR cells after 48 hrs by SRB assay
EKVX = assay: Cytotoxicity against human EKVX cells assessed as cell growth at 10^-8 M after 48 hrs by SRB assay; settings: read-out: Activity
Method in brief: (§1)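 NCI-60 screen: lines kept in RPMI 1640 with 5% FBS, seeded at 5000–40,000 cells/well by doubling time, preincubated 24 h at 37 °C in 5% CO2. Time-zero plates TCA-fixed at drug addition. DMSO stocks diluted in medium, 48 h exposure. Fixation in cold TCA (final 10% adherent, 16% suspension), 0.4% SRB stain, solubilised in 10 mM Tris base, A515. Percent growth computed against control and time-zero.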

LOX IMVI [2] = assay: Cytotoxicity against human LOXIMVI cells assessed as cell growth at 10^-6 M after 48 hrs by SRB assay; settings: read-out: Activity
COLO [3] = assay: Cytotoxicity against human COLO […] cells assessed as cell growth at 10^-6 M after 48 hrs by SRB assay; settings: read-out: Activity; method in brief: as §1
U-251 [4] = assay: Cytotoxicity against human U251 cells assessed as cell growth at 10^-4 M after 48 hrs by SRB assay; settings: U-251, 48 h, read-out: Activity
MCF7 [5] = assay: Cytotoxicity against human MCF7 cells assessed as cell growth at 10^-5 M after 48 hrs by SRB assay; settings: MCF7, 48 h, read-out: Activity
COLO [6] = assay: Cytotoxicity against human COLO […] cells assessed as cell growth at 10^-8 M after 48 hrs by SRB assay; settings: read-out: Activity; method in brief: as §1
SF-268 [7] = assay: Growth inhibition of human SF268 cells after 48 hrs by SRB assay; settings: SF-268, 48 h
Method in brief: (§2)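 Adherent NCI-60 lines grown in RPMI 1640 with 5% FBS, seeded at 5000–40,000 cells/well, and preincubated 24 h at 37 °C, 5% CO2. Compound, stocked in DMSO, given either once at 10^-5 M or at five 10-fold dilutions for 48 h. Cells fixed with cold TCA (final 10%), stained with 0.4% SRB, and read at 515 nm. GI50 taken as 50% reduction in net protein increase versus time-zero and control plates.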

U-251 [8] = assay: Growth inhibition of human U251 cells after 48 hrs by SRB assay; settings: U-251, 48 h; method in brief: as §2
OVCAR-3 = assay: Cytotoxicity against human OVCAR3 cells assessed as cell growth at 10^-6 M after 48 hrs by SRB assay; settings: OVCAR-3, 48 h, read-out: Activity
UO-31 = assay: Growth inhibition of human UO31 cells after 48 hrs by SRB assay; settings: UO-31, 48 h; method in brief: as §2
OVCAR-8 = assay: Cytotoxicity against human OVCAR8 cells assessed as cell growth at 10^-8 M after 48 hrs by SRB assay; settings: OVCAR-8, 48 h, read-out: Activity
[9] = Growth inhibition of human NCI-ADR-RES cells after 48 hrs by SRB assay; method in brief: as §2
RXF 393 [10] = assay: Cytotoxicity against human RXF393 cells assessed as cell growth at 10^-8 M after 48 hrs by SRB assay; settings: RXF 393, 48 h, read-out: Activity
KM12 = assay: Cytotoxicity against human KM12 cells assessed as cell growth at 10^-6 M after 48 hrs by SRB assay; settings: KM12, 48 h, read-out: Activity
SF-268 [11] = assay: Cytotoxicity against human SF268 cells assessed as cell growth at 10^-4 M after 48 hrs by SRB assay; settings: SF-268, 48 h, read-out: Activity
HCT-116 = assay: Cytotoxicity against human HCT116 cells assessed as cell growth at 10^-4 M after 48 hrs by SRB assay; settings: HCT-116, 48 h, read-out: Activity
Method in brief: (§3)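 NCI-60 five-dose screen. Cells were grown in RPMI 1640 with 5% FBS and seeded at 5000–40,000 cells/well according to doubling time. They were pre-incubated 24 h at 37 °C in 5% CO₂, and time-zero (Tz) plates were TCA-fixed at drug addition. Five 10-fold dilutions of DMSO stock were applied for 48 h. Read-out was SRB staining, 515 nm absorbance, with percent growth calculated versus Tz and untreated control.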

HL-60 = assay: Cytotoxicity against human HL60 cells assessed as cell growth at 10^-7 M after 48 hrs by SRB assay; settings: HL-60, 48 h, read-out: Activity; method in brief: as §3
OVCAR-4 = assay: Cytotoxicity against human OVCAR4 cells assessed as cell growth at 10^-6 M after 48 hrs by SRB assay; settings: OVCAR-4, 48 h, read-out: Activity
Malme-3M = assay: Cytotoxicity against human MALME-3M cells assessed as cell growth at 10^-8 M after 48 hrs by SRB assay; settings: read-out: Activity
CAKI-1 = assay: Cytotoxicity against human Caki1 cells assessed as cell growth at 10^-4 M after 48 hrs by SRB assay; settings: CAKI-1, 48 h, read-out: Activity; method in brief: as §1
MDA-MB-231 = assay: Cytotoxicity against human MDA-MB-231 cells assessed as cell growth at 10^-6 M after 48 hrs by SRB assay; settings: MDA-MB-231, 48 h, read-out: Activity
[12] = Cytotoxicity against human Hs 578T cells assessed as cell growth at 10^-6 M after 48 hrs by SRB assay; settings: read-out: Activity; method in brief: as §3
CCRF-CEM = assay: Cytotoxicity against human CCRF-CEM cells assessed as cell growth at 10^-4 M after 48 hrs by SRB assay; settings: read-out: Activity; method in brief: as §1
LOX IMVI [13] = assay: Cytotoxicity against human LOXIMVI cells assessed as cell growth at 10^-8 M after 48 hrs by SRB assay; settings: read-out: Activity
RXF 393 [14] = assay: Cytotoxicity against human RXF393 cells assessed as cell growth at 10^-5 M after 48 hrs by SRB assay; settings: RXF 393, 48 h, read-out: Activity
SNB-19 = assay: Cytotoxicity against human SNB19 cells assessed as cell growth at 10^-4 M after 48 hrs by SRB assay; settings: SNB-19, 48 h, read-out: Activity

## COc1ccc(-c2nn3cc(-c4ccc(O)cc4O)nc3s2)cc1
NCI-H460
  growth at 10 µM: -6%
PC-3
  growth at 10 µM: 14%
M14
  growth at 1 µM: 81%
MCF7 [1]
  growth at 100 µM: -7%
MOLT-4
  growth at 0.01 µM: 100%
SR
  GI50: 2.17 µM
  LC50: > 100 µM
  TGI: 14 µM
EKVX
  growth at 0.01 µM: 103%
LOX IMVI [2]
  growth at 1 µM: 82%
COLO [3]
  growth at 1 µM: 100%
U-251 [4]
  growth at 100 µM: -46%
MCF7 [5]
  growth at 10 µM: 3%
COLO [6]
  growth at 0.01 µM: 104%
SF-268 [7]
  GI50: 2.42 µM
  LC50: > 100 µM
  TGI: 41.1 µM
U-251 [8]
  GI50: 1.7 µM
  LC50: > 100 µM
  TGI: 4.48 µM
OVCAR-3
  growth at 1 µM: 89%
UO-31
  GI50: 1.44 µM
  LC50: > 100 µM
  TGI: 3.97 µM
OVCAR-8
  growth at 0.01 µM: 102%
[9]
  GI50: 2.94 µM
  LC50: > 100 µM
  TGI: 44.9 µM
RXF 393 [10]
  growth at 0.01 µM: 99%
KM12
  growth at 1 µM: 86%
SF-268 [11]
  growth at 100 µM: -8%
HCT-116
  growth at 100 µM: -55%
HL-60
  growth at 0.1 µM: 92%
OVCAR-4
  growth at 1 µM: 68%
Malme-3M
  growth at 0.01 µM: 87%
CAKI-1
  growth at 100 µM: -9%
MDA-MB-231
  growth at 1 µM: 66%
[12]
  growth at 1 µM: 71%
CCRF-CEM
  growth at 100 µM: 8%
LOX IMVI [13]
  growth at 0.01 µM: 101%
RXF 393 [14]
  growth at 10 µM: -83%
SNB-19
  growth at 100 µM: 1%

## COc1ccc(-c2nn3cc(-c4cccc(N)c4)nc3s2)cc1
NCI-H460
  growth at 10 µM: 26%
PC-3
  growth at 10 µM: 10%
M14
  growth at 1 µM: 94%
MCF7 [1]
  growth at 100 µM: -47%
MOLT-4
  growth at 0.01 µM: 103%
SR
  GI50: 3.27 µM
  LC50: > 100 µM
  TGI: > 100 µM
EKVX
  growth at 0.01 µM: 81%
LOX IMVI [2]
  growth at 1 µM: 77%
COLO [3]
  growth at 1 µM: 94%
U-251 [4]
  growth at 100 µM: -17%
MCF7 [5]
  growth at 10 µM: 21%
COLO [6]
  growth at 0.01 µM: 103%
SF-268 [7]
  GI50: 4.13 µM
  LC50: > 100 µM
  TGI: 27.2 µM
U-251 [8]
  GI50: 7.65 µM
  LC50: > 100 µM
  TGI: 52.1 µM
OVCAR-3
  growth at 1 µM: 86%
UO-31
  GI50: 1.46 µM
  LC50: 63.3 µM
  TGI: 10.2 µM
OVCAR-8
  growth at 0.01 µM: 104%
[9]
  GI50: 4.46 µM
  LC50: > 100 µM
  TGI: 55.1 µM
RXF 393 [10]
  growth at 0.01 µM: 90%
KM12
  growth at 1 µM: 84%
SF-268 [11]
  growth at 100 µM: -34%
HCT-116
  growth at 100 µM: -91%
HL-60
  growth at 0.1 µM: 95%
OVCAR-4
  growth at 1 µM: 60%
Malme-3M
  growth at 0.01 µM: 102%
CAKI-1
  growth at 100 µM: -39%
MDA-MB-231
  growth at 1 µM: 61%
[12]
  growth at 1 µM: 76%
CCRF-CEM
  growth at 100 µM: 6%
LOX IMVI [13]
  growth at 0.01 µM: 94%
RXF 393 [14]
  growth at 10 µM: -31%
SNB-19
  growth at 100 µM: 7%

— ChEMBL document CHEMBL2146441, “2,6-Disubstituted imidazo[2,1-b][1,3,4]thiadiazoles: search for anticancer agents” (2012)
